Source: paper PMC4278051 (Journal of Breast Cancer, 2014)

Key:
MCF-7 cells = assay: MTT reduction proliferation assay; format: cell-based, human; conditions: 2, 24, 48 and 72 hours; for MCF-7 cell growth rate / viability compared to the controls (MTT): increasing concentrations (10^-10-10^-4 M capsaicin, capsazepine; 10^-10-10^-6 M RTX, 5-I-RTX), p<0.05, n=6
In short: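 MCF-7 cells grown in DMEM with 20% FBS were seeded at 5×10^3 cells/100 µL in 96-well plates. Cells were exposed to test compound at increasing concentrations (10-10 up to 10^-4 or 10^-6 M, by compound) and assayed at 2, 24, 48 and 72 h. MTT was added for 4 h at 37 °C, 5% CO2, and formazan was dissolved in DMSO for 10 min at RT. OD was read at 570 nm (n=6, mean±SEM) and analysed by Kruskal-Wallis with Dunn post-test.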

TRPV1 [1] = target: T1, TRPV1 (Homo sapiens, UniProt Q8NER1); assay: Inhibition of RTX induced ^45Ca^2+ uptake by antagonists in MCF-7; format: cell-based; conditions: in the presence of RTX 2 nM, n=4
[2] = target: transient receptor potential vanilloid 1 (Homo sapiens, UniProt Q8NER1); assay: Competition; conditions: inhibition of 1.2 nM ^3[H]RTX binding, MCF-7 membranes, Cheng-Prussoff
TRPV1 [3] = conditions: ref 23 (Rigoni et al.); cited from earlier work
TRPV1 [4] = target: T1, TRPV1; assay: ^45Ca^2+ uptake assay, stimulation by agonists in MCF-7; format: cell-based; conditions: for E max of Ca^2+ uptake: 20 minutes at 37℃, 10^-11-10^-3 M, n=4

T1 sequence (Q8NER1 whole entry): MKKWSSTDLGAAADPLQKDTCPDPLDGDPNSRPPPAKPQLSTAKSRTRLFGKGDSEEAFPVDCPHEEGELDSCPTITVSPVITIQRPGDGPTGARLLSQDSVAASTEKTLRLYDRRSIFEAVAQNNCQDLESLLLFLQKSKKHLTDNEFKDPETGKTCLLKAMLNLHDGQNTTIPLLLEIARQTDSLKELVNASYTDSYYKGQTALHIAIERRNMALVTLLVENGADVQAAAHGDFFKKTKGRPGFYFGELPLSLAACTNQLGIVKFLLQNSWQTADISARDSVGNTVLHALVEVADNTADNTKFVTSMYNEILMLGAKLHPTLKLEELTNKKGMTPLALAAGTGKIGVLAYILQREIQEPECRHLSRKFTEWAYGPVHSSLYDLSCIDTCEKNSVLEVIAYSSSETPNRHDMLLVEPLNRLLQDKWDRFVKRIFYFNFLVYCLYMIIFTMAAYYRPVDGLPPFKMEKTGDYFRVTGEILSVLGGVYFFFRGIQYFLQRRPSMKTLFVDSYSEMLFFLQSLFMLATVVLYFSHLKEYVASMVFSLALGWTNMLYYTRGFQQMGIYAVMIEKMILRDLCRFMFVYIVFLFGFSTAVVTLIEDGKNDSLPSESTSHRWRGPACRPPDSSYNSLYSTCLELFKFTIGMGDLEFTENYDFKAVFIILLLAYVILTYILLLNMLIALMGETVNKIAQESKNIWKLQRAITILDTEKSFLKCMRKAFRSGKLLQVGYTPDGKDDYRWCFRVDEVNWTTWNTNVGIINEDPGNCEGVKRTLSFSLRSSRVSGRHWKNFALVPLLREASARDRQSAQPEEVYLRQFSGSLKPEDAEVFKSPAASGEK
Chain of transient receptor potential vanilloid 1 (Q8NER1 whole entry): as above

Question: Which results are given for `C=C(C)[C@]12C[C@@H](C)[C@@]34O[C@](Cc5ccccc5)(O[C@@H]1[C@@H]3C=C(COC(=O)Cc1cc(I)c(O)c(OC)c1)C[C@]1(O)C(=O)C(C)=C[C@@H]41)O2` [5-I-RTX, 5-iodoresiniferatoxin]?
Answer: MCF-7 cell growth rate / viability compared to the controls (MTT) (MCF-7 cells): significant decrease; E max of Ca^2+ influx inhibition (TRPV1 [1]): 108.3%; Ki [2]: 0.056 nM; Potency relative to the antagonist capsazepine (times more potent) (TRPV1 [3]): 20

Question: For `CCCCC/C=C\C/C=C\C/C=C\C/C=C\CCCC(=O)NCCO` [Anandamide, anandamide], which EC50 (TRPV1 [4]) is on record?
Answer: 110 nM

Question: And the “Agonist character at TRPV1 expressed in MCF-7, from E max of calcium uptake” value (TRPV1 [4]; ^45Ca^2+ uptake)?
Answer: full agonist

Question: And the “E max of Ca^2+ uptake” value (TRPV1 [4]; ^45Ca^2+ uptake)?
Answer: 557.0 cpm

Question: Which “E max of Ca^2+ uptake” value (TRPV1 [4]; ^45Ca^2+ uptake) does the source give for `COc1cc(CNC(=O)CCCC/C=C/C(C)C)ccc1O` [Capsaicin, capsaicin] here?
Answer: 478.8 cpm

Question: What about the “MCF-7 cell growth rate / viability compared to the controls (MTT)” value (MCF-7 cells) of the same compound?
Answer: significant decrease

Question: For `Oc1cc2c(cc1O)CN(C(=S)NCCc1ccc(Cl)cc1)CCC2` [Capsazepine, capsazepine], which “MCF-7 cell growth rate / viability compared to the controls (MTT)” value (MCF-7 cells) is on record?
Answer: significant decrease

Question: For `C=C(C)[C@]12C[C@@H](C)[C@@]34O[C@](Cc5ccccc5)(O[C@@H]1[C@@H]3C=C(COC(=O)Cc1ccc(O)c(OC)c1)C[C@]1(O)C(=O)C(C)=C[C@@H]41)O2` [RTX, resiniferatoxin], which EC50 (TRPV1 [4]) is on record?
Answer: 24 nM

Question: And the “E max of Ca^2+ uptake” value (TRPV1 [4]; ^45Ca^2+ uptake)?
Answer: 777.0 cpm

Question: And the “Time dependence of MCF-7 growth inhibition (MTT)” value (MCF-7 cells)?
Answer: time-dependent behavior

Question: And the “MCF-7 cell growth rate / viability compared to the controls (MTT)” value (MCF-7 cells)?
Answer: significant decrease
